Activity calls are given as the source filed them. No cut-off for these calls is given here.
Legend:
MCF7 = assay: Cytostatic activity against human MCF7 cells after 72 hrs by MTT assay; format: functional, cell-based; conditions: MCF7, 72 h
Method in brief: (§1)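 Monolayers in DMEM with 10% FBS, 2 mM L-glutamine and penicillin/streptomycin, 37 °C, 5% CO2. Seeded at 1–3 × 10^4 cells/ml, then compound added in tenfold dilutions (10⁻⁸–10⁻⁴ M) for 72 h. MTT read at 570 nm; percent growth taken against time-zero and untreated controls. IC50 by linear regression; quadruplicate, at least two experiments.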

Felid alphaherpesvirus 1 = assay: Antiviral activity against Feline herpesvirus infected in feline CRFK cells assessed as inhibition of virus-induced cytopathic effect at 0.32 to 100 uM; format: functional, organism-based
Method in brief: (§2)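 Confluent cell cultures were infected with 100 CCID50 of virus in the presence of test compound at 100, 40, 8, 1.6 and 0.32 μM. Cytopathic effect was scored once it was complete in untreated infected controls.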

Vaccinia virus = assay: Antiviral activity against Vaccinia virus infected in human lung fibroblast assessed as inhibition of virus-induced cytopathic effect at 0.32 to 100 uM; format: functional, organism-based; conditions: Orthopoxvirus vaccinia
Sindbis virus = assay: Antiviral activity against Sindbis virus infected in african green monkey Vero cells assessed as inhibition of virus-induced cytopathic effect at 0.32 to 100 uM; format: functional, organism-based; method in brief: as §2
[1] = tested on: Radical scavenging activity; assay: Antioxidant activity assessed as DPPH free radical scavenging activity at 100 uM after 60 mins by spectrophotometric analysis; format: functional
Method in brief: (§3)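 0.05 mM DPPH in absolute ethanol mixed with an equal volume of compound in DMSO (final 100 μM). Shaken and left 20 or 60 min, then absorbance read at 517 nm and percent activity calculated. Three replicates, averaged.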

L1210 = assay: Cytostatic activity against mouse L1210 cells after 2 days by coulter counter analysis; format: functional, cell-based; conditions: L1210, 48 h
Method in brief: (§4)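 300,000–500,000 cells/ml mixed 1:1 with compound dilutions and incubated at 37 °C for 2 days (L1210) or 3 days (CEM, HeLa). Cell number counted with a Coulter counter; HeLa trypsinized before counting.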

Human alphaherpesvirus 2 = assay: Antiviral activity against HSV2 G infected in human lung fibroblast assessed as inhibition of virus-induced cytopathic effect at 0.32 to 100 uM; format: functional, organism-based; conditions: strain G; method in brief: as §2
Glycine max = assay: Inhibition of soybean LOX assessed as conversion of sodium linoleate to 13- hydroperoxylinoleic acid at 100 uM
[2] = Antioxidant activity assessed as inhibition of AAPH-induced linoleic acid lipid peroxidation by measuring conjugated diene hydroperoxide level; format: functional; set-up: concentration or dose not given beside the values
Method in brief: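 Linoleic acid sodium salt (10 μL of 16 mM) in 0.05 M phosphate buffer pH 7.4 at 37 °C. Oxidation started under air with 50 μL of 40 mM AAPH. Conjugated diene hydroperoxide formation followed as absorbance rise at 234 nm; control contains the same DMSO level. At least triplicate.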

Feline coronavirus = assay: Antiviral activity against Feline coronavirus infected in feline CRFK cells assessed as inhibition of virus-induced cytopathic effect at 0.32 to 100 uM; format: functional, organism-based; method in brief: as §2
Coxsackievirus B4 [3] = assay: Antiviral activity against Coxsackievirus B4 infected in human cervix carcinoma cells assessed as inhibition of virus-induced cytopathic effect at 0.32 to 100 uM; format: functional, organism-based; method in brief: as §2
[4] = tested on: Vesicular stomatitis virus; assay: Antiviral activity against VSV infected in human lung fibroblast assessed as inhibition of virus-induced cytopathic effect at 0.32 to 100 uM; format: functional, organism-based
HeLa = assay: Cytostatic activity against human HeLa cells after 3 days by coulter counter analysis; format: functional, cell-based; conditions: 72 h; method in brief: as §4
[5] = tested on: Mammalian orthoreovirus 1; assay: Antiviral activity against Reovirus-1 infected in african green monkey Vero cells assessed as inhibition of virus-induced cytopathic effect at 0.32 to 100 uM; format: functional, organism-based; method in brief: as §2
Influenza B virus = assay: Antiviral activity against Influenza B virus infected in MDCK cells assessed as inhibition of virus-induced cytopathic effect at 0.32 to 100 uM; format: functional, organism-based
Method in brief: (§5)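 Confluent MDCK monolayers were infected in the presence of the compound at 100, 40, 8, 1.6 and 0.32 μM. Viral cytopathicity was scored once it was complete in untreated infected control cultures.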

CCRF-CEM = assay: Cytostatic activity against human CEM cells after 3 days by coulter counter analysis; format: functional, cell-based; conditions: 72 h; method in brief: as §4
[6] = tested on: Human immunodeficiency virus 1; assay: Antiviral activity against HIV1 3B infected in human CEM cells assessed as inhibition of virus-induced CEM giant cell formation at 0.32 to 100 uM after 4 days; format: functional, organism-based; conditions: CCRF-CEM
Method in brief: (§6)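 CEM cells (~3 × 10^5 cells/cm³) exposed to 100 CCID50/ml of virus and seeded into wells holding compound dilutions. Incubated 4 days at 37 °C, then giant cell formation examined microscopically.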

Coxsackievirus B4 [7] = assay: Antiviral activity against Coxsackievirus B4 infected in african green monkey Vero cells assessed as inhibition of virus-induced cytopathic effect at 0.32 to 100 uM; format: functional, organism-based; method in brief: as §2
Human respirovirus 3 = assay: Antiviral activity against Parainfluenza virus 3 infected in african green monkey Vero cells assessed as inhibition of virus-induced cytopathic effect at 0.32 to 100 uM; format: functional, organism-based; method in brief: as §2
[8] = tested on: Respiratory syncytial virus; assay: Antiviral activity against RSV infected in human cervix carcinoma cells assessed as inhibition of virus-induced cytopathic effect at 0.32 to 100 uM; format: functional, organism-based; method in brief: as §2
Punta Toro virus = assay: Antiviral activity against Punta Toro virus infected in african green monkey Vero cells assessed as inhibition of virus-induced cytopathic effect at 0.32 to 100 uM; format: functional, organism-based; method in brief: as §2
NCI-H460 = assay: Cytostatic activity against human NCI-H460 cells after 72 hrs by MTT assay; format: functional, cell-based; conditions: NCI-H460, 72 h; method in brief: as §1
Human alphaherpesvirus 1 = assay: Antiviral activity against HSV1 KOS infected in human lung fibroblast assessed as inhibition of virus-induced cytopathic effect at 0.32 to 100 uM; format: functional, organism-based; method in brief: as §2
[9] = tested on: Vesicular stomatitis virus; assay: Antiviral activity against Vesicular stomatitis virus infected in human cervix carcinoma cells assessed as inhibition of virus-induced cytopathic effect at 0.32 to 100 uM; format: functional, organism-based
Method in brief: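 Confluent human cervix carcinoma (HeLa) cultures received 100 CCID50 of VSV together with the compound at 100, 40, 8, 1.6 or 0.32 μM. Cytopathicity was read at the point of full CPE in infected, untreated control wells.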

Influenza A virus [10] = assay: Antiviral activity against Influenza A virus H1N1 infected in MDCK cells assessed as inhibition of virus-induced cytopathic effect at 0.32 to 100 uM; format: functional, organism-based; method in brief: as §5
HCT-116 = assay: Cytostatic activity against human HCT116 cells after 72 hrs by MTT assay; format: functional, cell-based; conditions: HCT-116, 72 h; method in brief: as §1
[11] = tested on: Radical scavenging activity; assay: Antioxidant activity assessed as DPPH free radical scavenging activity at 100 uM after 20 mins by spectrophotometric analysis; format: functional; method in brief: as §3
[12] = tested on: Human immunodeficiency virus 2; assay: Antiviral activity against HIV2 ROD infected in human CEM cells assessed as inhibition of virus-induced CEM giant cell formation at 0.32 to 100 uM after 4 days; format: functional, organism-based; conditions: ISOLATE ROD, CCRF-CEM; method in brief: as §6
Influenza A virus [13] = assay: Antiviral activity against Influenza A virus H3N2 infected in MDCK cells assessed as inhibition of virus-induced cytopathic effect at 0.32 to 100 uM; format: functional, organism-based; method in brief: as §5
[14] = dose or concentration not given here

SMILES | IC50 (MCF7) [µM] | inhibition (Felid alphaherpesvirus 1) | inhibition (Vaccinia virus) | inhibition (Sindbis virus) | Activity [1] [%] | IC50 (L1210) [µM] | inhibition (Human alphaherpesvirus 2) | inhibition (Glycine max) | inhibition (Feline coronavirus) | inhibition (Coxsackievirus B4 [3]) | inhibition [4] | IC50 (HeLa) [µM] | inhibition [5] | inhibition (Influenza B virus) | IC50 (CCRF-CEM) [µM] | inhibition [6] | inhibition (Coxsackievirus B4 [7]) | inhibition (Human respirovirus 3) | inhibition [8] | inhibition (Punta Toro virus) | also measured
CC(C(=O)NN)c1cccc(Oc2ccccc2)c1 (centres undefined) | > 100 | inactive | inactive | inactive | 1 | 212 | inactive | 3% | inactive | inactive | inactive | 120 | inactive | inactive | 154 | inactive | inactive | inactive | inactive | inactive | inhibition [2, 14]: 10%; IC50 (NCI-H460): > 100 µM; inhibition (Human alphaherpesvirus 1): inactive; inhibition [9]: inactive; inhibition (Influenza A virus [10]): inactive; IC50 (HCT-116): > 100 µM; Activity [11]: inactive; inhibition [12]: inactive; inhibition (Influenza A virus [13]): inactive
CC(C)Cc1ccc(C(C)C(=O)NNC(=O)NNC(=O)NO)cc1 (centres undefined) | > 100 | inactive | inactive | inactive | 46 | > 250 | inactive | inactive | inactive | inactive | inactive | > 250 | inactive | inactive | > 250 | inactive | inactive | inactive | inactive | inactive | inhibition [2, 14]: 15%; IC50 (NCI-H460): > 100 µM; inhibition (Human alphaherpesvirus 1): inactive; inhibition [9]: inactive; inhibition (Influenza A virus [10]): inactive; IC50 (HCT-116): > 100 µM; Activity [11]: 24%; inhibition [12]: inactive; inhibition (Influenza A virus [13]): inactive
CC(C)Cc1ccc(C(C)C(=O)NN)cc1 (centres undefined) | > 100 | inactive | inactive | inactive | 1 | 170 | inactive | 8% | inactive | inactive | inactive | 129 | inactive | inactive | 147 | inactive | inactive | inactive | inactive | inactive | inhibition [2, 14]: 6%; IC50 (NCI-H460): > 100 µM; inhibition (Human alphaherpesvirus 1): inactive; inhibition [9]: inactive; inhibition (Influenza A virus [10]): inactive; IC50 (HCT-116): > 100 µM; Activity [11]: inactive; inhibition [12]: inactive; inhibition (Influenza A virus [13]): inactive
CC(C(=O)NNC(=O)NOCc1ccccc1)c1cccc(Cc2ccccc2)c1 (centres undefined) | 41 | inactive | inactive | inactive | 6 | 79 | inactive | inactive | inactive | inactive | inactive | 78 | inactive | inactive | 101 | inactive | inactive | inactive | inactive | inactive | inhibition [2]: inactive; IC50 (NCI-H460): 82 µM; inhibition (Human alphaherpesvirus 1): inactive; inhibition [9]: inactive; inhibition (Influenza A virus [10]): inactive; IC50 (HCT-116): 56 µM; Activity [11]: 3%; inhibition [12]: inactive; inhibition (Influenza A virus [13]): inactive
CC(C(=O)NNC(=O)NNC(=O)NO)c1cccc(Oc2ccccc2)c1 (centres undefined) | > 100 | inactive | inactive | inactive | 48 | > 250 | inactive | inactive | inactive | inactive | inactive | ≥ 250 | inactive | inactive | > 250 | inactive | inactive | inactive | inactive | inactive | inhibition [2, 14]: 13%; IC50 (NCI-H460): > 100 µM; inhibition (Human alphaherpesvirus 1): inactive; inhibition [9]: inactive; inhibition (Influenza A virus [10]): inactive; IC50 (HCT-116): > 100 µM; Activity [11]: 23%; inhibition [12]: inactive; inhibition (Influenza A virus [13]): inactive
CC(C)Cc1ccc(C(C)C(=O)NNC(=O)NC2CCCC2)cc1 (centres undefined) | 18 | inactive | inactive | inactive | 7 | 103 | inactive | inactive | inactive | inactive | inactive | 80 | inactive | inactive | 74 | inactive | inactive | inactive | inactive | inactive | inhibition [2, 14]: 26%; IC50 (NCI-H460): 32 µM; inhibition (Human alphaherpesvirus 1): inactive; inhibition [9]: inactive; inhibition (Influenza A virus [10]): inactive; IC50 (HCT-116): 32 µM; Activity [11]: 4%; inhibition [12]: inactive; inhibition (Influenza A virus [13]): inactive
